ChEMBL document CHEMBL1154191, “Evaluation of spirocyclic 3-(3-fluoropropyl)-2-benzofurans as sigma1 receptor ligands for neuroimaging with positron emission tomography” (J Med Chem, 2009)

What was measured:
Blood = experiment: Biodistribution in CD1 mouse blood assessed per gram of wet tissue at 400 to 600 kBq, iv after 30 mins post-injection by gamma counting; assay type: ADME, organism-based; conditions: in vivo, 0.5 h
Summary of the method: (§1)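 Female CD-1 mice (~8-12 weeks, 20-28 g) were fasted 24 h with free water. Conscious mice got 400-600 kBq [¹⁸F] tracer in saline by tail vein. At 5, 30, 60 or 120 min (n=4-5 per time) they were anesthetized, blood and urine sampled, then killed by cervical dislocation. Organs were weighed and γ-counted, giving % ID/g wet tissue.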

[1] = Metabolic stability in CD1 mouse plasma at 200 to 300 MBq, iv after 60 mins post-injection by supelcosil C18 HPLC and TLC-radiochromatography; assay type: ADME, organism-based; conditions: read-out: Stability
Summary of the method: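 Mice received 200-300 MBq [18F] tracer in 200 μL 0.9% saline via the tail vein, and samples were taken at 45 and 60 min (n=2 per time). Plasma was obtained by centrifugation (2000g, 4 °C, 10 min); brain and liver were homogenised in ice-cold 50 mM TRIS-HCl pH 7.4. Samples were precipitated with ice-cold MeCN and centrifuged (4000g, 4 °C, 15 min), and supernatants were analysed by gradient radio-HPLC and radio-TLC, with HPLC fractions γ-counted.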

Spleen = experiment: Biodistribution in CD1 mouse spleen assessed per gram of wet tissue at 400 to 600 kBq, iv after 30 mins post-injection by gamma counting; assay type: ADME, organism-based; conditions: in vivo, 0.5 h
Summary of the method: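 Female CD-1 mice (~8-12 weeks, 20-28 g), habituated ≥48 h and fasted 24 h with water available. The [18F] tracer (>150 GBq/μmol at end of synthesis) was given in 200 μL saline into the tail vein of conscious animals. At each time point, n=4-5, mice were anaesthetised, blood and urine sampled, then killed by cervical dislocation. Organs were weighed and γ-counted, and values calculated as % ID/g wet tissue.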

Mus musculus = experiment: Plasma concentration in CD1 mouse assessed per gram of wet tissue at 400 to 600 kBq, iv after 60 mins post-injection by gamma counting in presence of 1 mg/kg, ip sigma 1/sigma 2 receptor antagonist haloperidol treated before compound addition; assay type: organism-based; design: route intravenous; conditions: in vivo, 1 h
Summary of the method: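 Female CD-1 mice, fasted 24 h. […] Blood sampled and mice killed at 60 min pi. Samples weighed, γ-counted, %ID/g calculated. Compared with controls by two-tailed independent Student's t test.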

[2] = Biodistribution in CD1 mouse gonad assessed per gram of wet tissue at 400 to 600 kBq, iv after 30 mins post-injection by gamma counting; assay type: ADME, organism-based; conditions: in vivo, 0.5 h; summary of the method: as §1

In the case of `[18F]CCCC1OC2(CCN(Cc3ccccc3)CC2)c2ccccc21` (stereo not given), the Drug uptake (Blood) is reported as 0.56 %ID, the remaining at 1 h [1] is reported as greater than 85% and the Drug uptake (Spleen) is reported as 5.86 %ID. It also gave a Drug uptake (Mus musculus) of 0.63 %ID and a Drug uptake [2] of 4.11 %ID.
